Test results: ChEMBL document CHEMBL1157645, “Synthesis of 2-(thienyl-2-yl or -3-yl)-4-furyl-6-aryl pyridine derivatives and evaluation of their topoisomerase I and II inhibitory activity, cytotoxicity, and structure-activity relationship” (Bioorg Med Chem, 2010)

Legend:
[1] = tested on: MCF7; experiment: Cytotoxicity against human MCF7 cells in presence of 10% fetal bovine serum; assay type: functional
Outline: (§1)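 Cells cultured per supplier's instructions and seeded at 2–4 × 10⁴ cells per well. On day 2 the medium was replaced with medium containing graded compound concentrations. On day 4 cell counting kit-8 was added for a further 4 h, and absorbance was read at 450 nm. Values are 50% inhibitory concentrations, given as mean from three experiments run in triplicate.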

[2] = target: T1, DNA topoisomerase 1 (Homo sapiens) (UniProt P11387); experiment: Inhibition of human recombinant topoisomerase 1 assessed as inhibition of relaxation of supercoiled pBR322 DNA at 100 uM by agarose gel electrophoresis
T1 sequence (whole entry): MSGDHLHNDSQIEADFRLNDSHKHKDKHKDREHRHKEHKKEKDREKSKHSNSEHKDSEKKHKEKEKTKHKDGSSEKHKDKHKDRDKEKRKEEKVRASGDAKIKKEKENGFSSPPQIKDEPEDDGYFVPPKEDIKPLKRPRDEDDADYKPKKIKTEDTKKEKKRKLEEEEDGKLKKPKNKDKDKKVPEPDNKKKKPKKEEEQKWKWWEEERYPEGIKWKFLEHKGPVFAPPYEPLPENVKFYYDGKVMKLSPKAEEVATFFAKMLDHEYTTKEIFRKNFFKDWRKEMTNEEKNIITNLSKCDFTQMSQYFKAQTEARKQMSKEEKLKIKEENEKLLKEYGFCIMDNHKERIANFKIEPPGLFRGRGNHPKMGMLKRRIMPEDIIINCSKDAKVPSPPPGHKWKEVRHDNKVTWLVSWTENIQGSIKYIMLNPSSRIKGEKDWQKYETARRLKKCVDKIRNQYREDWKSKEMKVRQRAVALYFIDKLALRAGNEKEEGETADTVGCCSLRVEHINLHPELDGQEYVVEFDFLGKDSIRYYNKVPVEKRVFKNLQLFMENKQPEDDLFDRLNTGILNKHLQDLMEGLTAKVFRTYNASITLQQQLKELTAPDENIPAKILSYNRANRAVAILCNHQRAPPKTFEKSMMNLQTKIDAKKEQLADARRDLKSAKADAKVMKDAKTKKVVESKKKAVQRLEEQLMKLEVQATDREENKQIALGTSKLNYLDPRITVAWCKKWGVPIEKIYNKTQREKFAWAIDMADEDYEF
Outline: (§2)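 100 ng pBR322 DNA was incubated with 0.4 units of recombinant human topo I, with or without compound (DMSO stocks at 20 mM), for 30 min at 37 °C in 10 mM Tris–HCl pH 7.9, 150 mM NaCl, 0.1% BSA, 1 mM spermidine and 5% glycerol. The reaction was stopped with sarkosyl/bromophenol blue/glycerol and run on 1% agarose in TAE at 15 V for 7 h. Relaxation was read from ethidium bromide staining.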

[3] = target: T1, DNA topoisomerase 1 (Homo sapiens); experiment: Inhibition of human recombinant topoisomerase 1 assessed as inhibition of relaxation of supercoiled pBR322 DNA at 20 uM by agarose gel electrophoresis; outline: as §2
[4] = target: DNA topoisomerase 2-alpha (Homo sapiens) (UniProt P11388); experiment: Inhibition of human recombinant DNA topoisomerase 2 assessed as inhibition of relaxation of supercoiled pBR322 DNA at 100 uM by agarose gel electrophoresis
DNA topoisomerase 2-alpha (Homo sapiens), sequence (P11388 whole entry): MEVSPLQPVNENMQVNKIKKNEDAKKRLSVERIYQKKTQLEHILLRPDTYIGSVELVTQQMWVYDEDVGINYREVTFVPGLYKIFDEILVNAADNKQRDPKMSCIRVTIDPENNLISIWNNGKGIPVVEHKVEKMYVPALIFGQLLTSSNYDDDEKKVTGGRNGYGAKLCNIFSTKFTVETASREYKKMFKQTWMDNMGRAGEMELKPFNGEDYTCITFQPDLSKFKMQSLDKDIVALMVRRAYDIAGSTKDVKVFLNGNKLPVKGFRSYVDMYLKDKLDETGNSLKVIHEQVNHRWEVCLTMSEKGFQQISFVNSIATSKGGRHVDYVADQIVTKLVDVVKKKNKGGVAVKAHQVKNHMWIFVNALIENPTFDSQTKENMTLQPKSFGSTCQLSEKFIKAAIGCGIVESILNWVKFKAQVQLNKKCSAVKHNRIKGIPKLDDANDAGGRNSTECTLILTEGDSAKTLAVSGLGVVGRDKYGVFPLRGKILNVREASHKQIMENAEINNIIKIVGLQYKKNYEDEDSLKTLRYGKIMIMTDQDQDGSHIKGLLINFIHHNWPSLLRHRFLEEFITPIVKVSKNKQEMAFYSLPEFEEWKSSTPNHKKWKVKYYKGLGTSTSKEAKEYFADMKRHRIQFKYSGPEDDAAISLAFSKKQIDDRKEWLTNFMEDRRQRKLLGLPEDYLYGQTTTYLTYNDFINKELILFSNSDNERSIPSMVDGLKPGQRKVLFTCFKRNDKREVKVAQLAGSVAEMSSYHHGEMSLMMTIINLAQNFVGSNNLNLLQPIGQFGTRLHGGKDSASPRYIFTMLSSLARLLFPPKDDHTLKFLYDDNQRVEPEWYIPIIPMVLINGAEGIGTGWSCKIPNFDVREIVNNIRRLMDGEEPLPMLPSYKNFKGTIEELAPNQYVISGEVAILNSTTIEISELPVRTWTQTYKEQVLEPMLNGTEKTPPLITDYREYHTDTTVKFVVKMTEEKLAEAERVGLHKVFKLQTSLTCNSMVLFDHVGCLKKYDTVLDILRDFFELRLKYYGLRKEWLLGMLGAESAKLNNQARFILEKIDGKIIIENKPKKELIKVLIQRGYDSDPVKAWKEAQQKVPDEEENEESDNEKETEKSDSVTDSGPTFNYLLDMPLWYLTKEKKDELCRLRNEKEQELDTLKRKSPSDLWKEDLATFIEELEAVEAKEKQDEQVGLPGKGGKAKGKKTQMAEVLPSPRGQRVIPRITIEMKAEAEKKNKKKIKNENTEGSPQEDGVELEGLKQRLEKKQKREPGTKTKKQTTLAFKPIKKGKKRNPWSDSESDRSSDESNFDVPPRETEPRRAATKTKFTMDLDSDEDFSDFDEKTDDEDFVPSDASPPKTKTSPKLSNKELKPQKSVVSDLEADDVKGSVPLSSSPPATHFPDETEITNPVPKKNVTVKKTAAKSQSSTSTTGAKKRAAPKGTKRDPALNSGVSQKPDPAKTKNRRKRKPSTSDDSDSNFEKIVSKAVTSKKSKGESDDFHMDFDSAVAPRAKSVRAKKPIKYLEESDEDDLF
Outline: (§3)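 pBR322 DNA was incubated with two units of human topo IIα, with or without compound (DMSO stocks at 20 mM), in 10 mM Tris–HCl pH 7.9 with 50 mM NaCl, 5 mM MgCl₂, 1 mM EDTA, 1 mM ATP and BSA, for 30 min at 30 °C. The reaction was stopped with EDTA and run on 1% agarose in TAE at 25 V for 4 h. Gels were stained with ethidium bromide, and supercoiled DNA was quantified under UV.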

[5] = target: DNA topoisomerase 2-alpha (Homo sapiens) (UniProt P11388); experiment: Inhibition of human recombinant DNA topoisomerase 2 assessed as inhibition of relaxation of supercoiled pBR322 DNA at 20 uM by agarose gel electrophoresis; outline: as §3
[6] = tested on: HeLa; experiment: Cytotoxicity against human HeLa cells in presence of 10% fetal bovine serum; assay type: functional, cell-based; outline: as §1
[7] = tested on: DU-145; experiment: Cytotoxicity against human DU145 cells in presence of 10% fetal bovine serum; assay type: functional, cell-based; outline: as §1
[8] = tested on: HCT-15; experiment: Cytotoxicity against human HCT15 cells in presence of 10% fetal bovine serum; assay type: functional, cell-based; outline: as §1
[9] = tested on: K562; experiment: Cytotoxicity against human K562 cells in presence of 10% fetal bovine serum; assay type: functional, cell-based; outline: as §1

Row | inhibition [2] [%] | inhibition [3] [%] | inhibition [4] [%] | inhibition [5] [%] | Compound | IC50 [1] [µM] | IC50 [6] [µM] | IC50 [7] [µM] | IC50 [8] [µM] | IC50 [9] [µM]
1 | 29.8 | 5.2 | 75.9 | 65.7 | Clc1ccc(-c2cc(-c3ccc(Cl)o3)cc(-c3ccsc3)n2)cc1 | 1.77 | 8.41 | 19.5 | 5.19 | 18.7
2 | 0 |  | 20.5 |  | Clc1ccc(-c2cc(-c3ccoc3)cc(-c3ccsc3)n2)cc1 | 56.1 | 4.14 | 37.6 | > 100 | 0.73
3 | 9.1 |  | 62.6 | 34.7 | Cc1ccc(-c2cc(-c3ccc(Cl)o3)cc(-c3ccsc3)n2)o1 | 1.42 | > 50 | 18.5 | > 50 | 23.3
4 | 0 |  | 64.1 | 59.5 | Clc1ccc(-c2cc(-c3ccsc3)nc(-c3ccccc3Cl)c2)o1 | 1.71 | 8.07 | 19.3 | 4.57 | 17.2
5 | 25.8 |  | 51.5 | 30.9 | Clc1ccc(-c2cc(-c3cccnc3)nc(-c3cccs3)c2)o1 | 2.87 | 14.6 | 13 | 1.24 | 22.3
6 |  |  |  |  | COc1cc([C@@H]2c3cc4c(cc3[C@@H](O[C@@H]3O[C@@H]5CO[C@@H](C)O[C@H]5[C@H](O)[C@H]3O)[C@H]3COC(=O)[C@H]23)OCO4)cc(OC)c1O [ETOPOSIDE] | 1.66 | 1.57 | 2.45 | 1.29 | 2.84
7 | 0 |  | 75.9 | 75.4 | Clc1cccc(-c2cc(-c3ccc(Cl)o3)cc(-c3ccsc3)n2)c1 | 4.26 | 8.71 | 10.4 | 13.7 | 23
8 | 0 |  | 30.2 |  | Clc1ccc(-c2cc(-c3ccoc3)cc(-c3cccs3)n2)cc1 | 29.1 | 5.53 | 21.1 | 50 | 21.1
9 |  |  |  |  | COc1cccc2c1C(=O)c1c(O)c3c(c(O)c1C2=O)C[C@@](O)(C(=O)CO)C[C@@H]3O[C@H]1C[C@H](N)[C@H](O)[C@H](C)O1.Cl [DOXORUBICIN HYDROCHLORIDE] | 1.25 |  | 1.98 | 2.32 | 2.45
10 | 38.9 | 6.3 | 42.5 | 38.1 | Clc1ccc(-c2cc(-c3ccc(Cl)o3)cc(-c3cccs3)n2)cc1 | 2.45 | 21.3 | 19.2 | 14.2 | 20.9
11 | 6.7 |  | 59.6 | 46.3 | Cc1ccccc1-c1cc(-c2ccc(Cl)o2)cc(-c2ccsc2)n1 | 1.23 | 9.77 | 24.8 | 4.63 | 18.4
12 | 8.2 |  | 78.6 | 63.8 | Clc1ccc(-c2cc(-c3ccsc3)nc(-c3ccco3)c2)o1 | 21.3 | > 50 | 18.9 | > 50 | 22.4
13 | 7.5 |  | 64.1 | 56.7 | Cc1cccc(-c2cc(-c3ccc(Cl)o3)cc(-c3ccsc3)n2)c1 | 1.28 | 20.3 | 17.9 | 21.7 | 20.2
14 | 2.7 |  | 31.4 |  | Clc1ccc(-c2cc(-c3ccco3)cc(-c3cccs3)n2)cc1 | 24.6 | 32.7 | > 100 | > 100 | > 100
15 | 41.8 | 9.3 | 21.8 |  | Cc1ccc(-c2cc(-c3ccc(Cl)o3)cc(-c3cccs3)n2)cc1 | 1.33 | 16.3 | 19.3 | 9.89 | 21.5
16 | 0 |  | 63.1 | 60.9 | Clc1ccc(-c2cc(-c3ccsc3)nc(-c3ccccn3)c2)o1 | 21 | 22.5 | 10.9 | > 50 | 21.9
17 | 41.3 | 8 | 35 | 15.4 | Clc1ccc(-c2cc(-c3cccs3)nc(-c3ccccc3Cl)c2)o1 | 1.93 | 18.5 | 16.8 | 6.19 | 17.2
18 |  |  |  |  | CC[C@@]1(O)C(=O)OCc2c1cc1n(c2=O)Cc2cc3ccccc3nc2-1 [CAMPTOTHECIN] | 0.05 | 0.63 | 0.94 | 0.64 | 0.08
19 | 42 | 8.5 | 44.7 | 32.7 | Clc1cccc(-c2cc(-c3ccc(Cl)o3)cc(-c3cccs3)n2)c1 | 2.86 | 12.8 | 18.1 | 15.5 | 19.8
20 | 13.2 |  | 14.2 |  | Cc1ccc(-c2cc(-c3ccoc3)cc(-c3ccsc3)n2)cc1 | 9.32 | 1.47 | 13 | 44.8 | 47.8
21 | 2.6 |  | 78.9 | 70.2 | Cc1ccc(-c2cc(-c3ccc(Cl)o3)cc(-c3ccsc3)n2)cc1 | 0.63 | 16.2 | 21.2 | 7.41 | 19.9
22 | 0 |  | 86.5 | 60.8 | Clc1ccc(-c2cc(-c3cccnc3)nc(-c3ccsc3)c2)o1 | > 50 | > 50 | 21.6 | > 50 | 21.7
23 | 16 |  | 38.5 | 25.5 | Clc1ccc(-c2cc(-c3ccco3)nc(-c3cccs3)c2)o1 | 5.27 | 18.8 | 21.8 | > 50 | 16
